Laboratory results as given in ChEMBL document CHEMBL1140581, “Structure-activity relationship study of [1,2,3]thiadiazole necroptosis inhibitors” (Bioorg Med Chem Lett, 2007).
Active and inactive are the calls of the source. The rule behind the calls is not given here.

These compounds were tested on L929 (assay: Inhibition of TNF-alpha-induced necroptosis in […] assessed as cell viability at 30 uM after 24 hrs by ATP-based assessement method).
Type: functional
How it was run: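 L929 cells given 10 ng/mL human TNF-α for 24 h with compound at 30 μM. ATP-based viability, normalized to compound-only cells without stimulus (100%). N = 2, standard deviation.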

| SMILES | Activity |
| --- | --- |
| COc1ccc([C@H]2C3CCc4ccc(OC)cc4C3=NN2C(C)=O)cc1 (stereo not given in full) | Active |
| CN1C(=O)N[C@H](Cc2c[nH]c3c(Cl)cccc23)C1=O | Active |
| C[C@H](NC(=O)c1snnc1C1CC1)c1c(F)cccc1Cl | Active |

Each compound was assayed on L929 (assay: Inhibition of zVAD-induced necroptosis in […] assessed as cell viability at 30 uM after 24 hrs by ATP-based assessement method).
Type: functional
How it was run: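 L929 cells treated 24 h with 100 μM zVAD.fmk as the necroptotic stimulus, compound at 30 μM. ATP-based viability, normalized to compound-only cells without stimulus (100%). N = 2, standard deviation.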

| SMILES | Activity |
| --- | --- |
| COc1ccc([C@H]2C3CCc4ccc(OC)cc4C3=NN2C(C)=O)cc1 (stereo not given in full) | inactive |
| CN1C(=O)N[C@H](Cc2c[nH]c3c(Cl)cccc23)C1=O | Active |
| C[C@H](NC(=O)c1snnc1C1CC1)c1c(F)cccc1Cl | inactive |

Each compound was assayed on Jurkat (assay: Inhibition of TNF-alpha-induced necroptosis in FADD-deficient human Jurkat T cells after 24 hrs).
Type: functional, cell-based
How it was run: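 FADD-deficient human Jurkat T cells at 5×10^5 cells/mL, 24 h at 37 °C, 5% CO2, with 10 ng/mL human TNF-α plus compound at eleven concentrations (0.030–100 μM), each in duplicate. DMSO stocks diluted in DMSO; final DMSO 0.5%. Viability by luminescent ATP assay (CellTiter-Glo), expressed as signal with TNF-α plus compound over signal with compound alone. EC50 from the dose series.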

| SMILES | EC50 [µM] |
| --- | --- |
| CCCc1nnsc1C(=O)NCc1c(F)cccc1Cl | 4.1 |
| Cc1ccoc1C(=O)NCc1c(F)cccc1Cl | 13 |
| O=C(NCc1c(F)cccc1Cl)c1sccc1C1CC1 | 5.1 |
| O=C(NCc1c(F)ccc(F)c1Cl)c1snnc1C1CC1 | 0.52 |
| O=C(NCc1ccccn1)c1snnc1C1CC1 | 40 |
| COc1ccccc1CNC(=O)c1snnc1C | > 100 |
| CCOc1ccsc1C(=O)NCc1c(F)cccc1Cl | > 100 |
| O=C(NCc1c(F)cccc1Cl)c1snnc1C1CCCCC1 | 6 |
| O=C(NC(=O)c1c(F)cccc1Cl)c1snnc1C1CC1 | > 100 |
| O=C(NCc1c(F)cccc1Cl)c1snnc1C1CCC1 | 0.6 |
| Cc1c(Br)csc1C(=O)NCc1c(F)cccc1Cl | 1.3 |
| O=C(NCc1c(F)cccc1Cl)c1sccc1Cl | 9.6 |
| O=C(NCc1c(Cl)cccc1Cl)c1snnc1C1CC1 | 6 |
| C[C@@H](NC(=O)c1snnc1C1CC1)c1c(F)cccc1Cl | > 100 |
| CC(C)c1nnsc1C(=O)NCc1c(F)cccc1Cl | 0.58 |
| Cc1c(S(=O)(=O)c2ccc(Cl)cc2)csc1C(=O)NCc1c(F)cccc1Cl | > 100 |
| Cc1cccc(Cl)c1CNC(=O)c1snnc1C1CC1 | 10 |
| CC(C)(C)c1nnsc1C(=O)NCc1c(F)cccc1Cl | 18 |
| O=C(NCc1c(Cl)cccc1Oc1ccccc1)c1snnc1C1CC1 | > 100 |
| Cc1nnsc1C(=O)N(C)Cc1c(F)cccc1Cl | 11 |
| O=C(Nc1c(F)cccc1F)c1snnc1C1CC1 | > 100 |
| N#Cc1cccc(Cl)c1CNC(=O)c1snnc1C1CC1 | > 100 |
| Cc1ncsc1C(=O)NCc1c(F)cccc1Cl | 20 |
| CC(NC(=O)c1snnc1C1CC1)c1c(F)cccc1Cl (stereo not given) | 0.4 |
| Cc1nnsc1C(=O)NCc1c(F)cccc1Cl | 1 |
| CCCCC(NC(=O)c1snnc1C1CC1)c1c(F)cccc1Cl (stereo not given) | > 100 |
| CN(Cc1c(F)cccc1Cl)C(=O)c1snnc1C1CC1 | 16 |

| SMILES | EC50 [µM] |
| --- | --- |
| Cc1ccccc1CNC(=O)c1snnc1C | 27 |
| Cc1ccsc1C(=O)NC(C)c1c(F)cccc1Cl (stereo not given) | 3.9 |
| Cc1ccc(C(=O)NCc2c(F)cccc2Cl)s1 | 3.9 |
| O=C(NCc1c(F)cccc1Cl)c1snnc1-c1ccccc1 | > 100 |
| O=C(NCCc1c(F)cccc1Cl)c1snnc1C1CC1 | 27 |
| Cc1c(C#N)csc1C(=O)NCc1c(F)cccc1Cl | 1.2 |
| Cc1csc(C(=O)NCc2c(F)cccc2Cl)c1 | 3.7 |
| O=C(NCc1c(F)cccc1F)c1snnc1C1CC1 | 1.5 |
| O=C(NCc1c(F)ccc(Cl)c1F)c1snnc1C1CC1 | 0.18 |
| Cc1nnccc1C(=O)NCc1c(F)cccc1Cl | > 100 |
| Cc1ncoc1C(=O)NCc1c(F)cccc1Cl | > 100 |
| O=C(NCc1ncccc1F)c1snnc1C1CC1 | 9.6 |
| O=C(NCc1c(F)cccc1Cl)c1snnc1C1CCCC1 | 1.9 |
| Cc1nc(C)c(C(=O)NCc2c(F)cccc2Cl)s1 | > 100 |
| O=C(NCc1c(F)cccc1Cl)c1cccs1 | 9.4 |
| Cc1csc(C(=O)NCc2c(F)cccc2Cl)c1Cl | 3.9 |
| O=C(NCc1c(F)cccc1Cl)c1snnc1C1CC1 | 0.5 |
| CC(C)(NC(=O)c1snnc1C1CC1)c1c(F)cccc1Cl | > 100 |
| O=C(NCc1cccc2ccccc12)c1snnc1C1CC1 | > 100 |
| O=C(NC(c1ccccc1)c1c(F)cccc1Cl)c1snnc1C1CC1 (stereo not given) | > 100 |
| Cc1nc(-c2ccc(Cl)cc2)sc1C(=O)NCc1c(F)cccc1Cl | > 100 |
| O=C(NCc1c(F)cccc1C(F)(F)F)c1snnc1C1CC1 | > 100 |
| Cc1nnsc1C(=O)NCc1c(F)cccc1F | 3.5 |
| Fc1cccc(Cl)c1CNCc1snnc1C1CC1 | > 100 |
| Cc1ccsc1C(=O)NCc1c(F)cccc1Cl | 7 |
| O=C(NCc1ccccc1F)c1snnc1C1CC1 | 1.5 |
| C[C@H](NC(=O)c1snnc1C1CC1)c1c(F)cccc1Cl | 0.28 |

The compounds below were run on Jurkat (assay: Inhibition of TNF-alpha-induced necroptosis in FADD-deficient human Jurkat T cells assessed as cell viability at 30 uM after 24 hrs by ATP-based assessement method).
Type: functional
How it was run: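 FADD-deficient Jurkat cells exposed 24 h to 10 ng/mL human TNF-α with compound at 30 μM. Viability by ATP-based luminescence, normalized to cells given compound without the necroptotic stimulus (set as 100%). N = 2, standard deviation.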

| SMILES | Activity |
| --- | --- |
| COc1ccc([C@H]2C3CCc4ccc(OC)cc4C3=NN2C(C)=O)cc1 (stereo not given in full) | Active |
| CN1C(=O)N[C@H](Cc2c[nH]c3c(Cl)cccc23)C1=O | Active |
| C[C@H](NC(=O)c1snnc1C1CC1)c1c(F)cccc1Cl | Active |

The compounds below were run on Fibroblast (assay: Inhibition of TNFalpha and zVAD-induced necroptosis in SV40-transformed mouse adult lung fibroblasts assessed as cell viability at 30 uM after 24 hrs by ATP-based assessement method).
Type: functional
How it was run: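 SV40-transformed mouse adult lung fibroblasts stimulated 24 h with 10 ng/mL human TNF-α plus 100 μM zVAD.fmk, compound at 30 μM. ATP-based viability, normalized to compound-treated cells without stimulus (100%). N = 2, standard deviation.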

| SMILES | Activity |
| --- | --- |
| CN1C(=O)N[C@H](Cc2c[nH]c3c(Cl)cccc23)C1=O | Active |
| C[C@H](NC(=O)c1snnc1C1CC1)c1c(F)cccc1Cl | Active |
